Source: ChEMBL document CHEMBL1133665, “Secondary amides of (R)-3,3,3-trifluoro-2-hydroxy-2-methylpropionic acid as inhibitors of pyruvate dehydrogenase kinase” (J Med Chem, 2000)
pEC50: −log10 of the molar value. Active and inactive are the calls of the source. No cut-off for these calls is given here.

Key:
[1] = organism: Homo sapiens; assay: Effective concentration required to increase the oxidation of lactate in cellular assay using Human Skin Fibroblasts; Inactive; assay type: functional
Procedure, shortened: (§1)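 Human fibroblasts harvested with trypsin 2-4 days post-confluence and assayed in suspension ((3.5-5) × 10^5 cells per tube) with test compound or solvent control. Equilibrated at 37 °C, then started with DMEM-S containing 25 µM lactate and 0.2 µCi/mL d,l-[1-14C]lactate. Gassed with 95% O2/5% CO2 and shaken 25 min at 37 °C. Stopped with TCA; released 14CO2 trapped and counted by scintillation. EC50 ± standard error.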

[2] = target: Pyruvate dehydrogenase kinase (Rattus norvegicus, UniProt Q63065+A6IPZ9+Q64536+O54937); assay: Inhibitory activity tested against Pyruvate Dehydrogenase Kinase (PDHK) receptor from rats.; assay type: protein assay
Procedure, shortened: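 Commercial PDH complex used as the kinase-containing preparation. PDHK inhibition read spectrophotometrically as NADH production at 340 nm, measured with and without ATP. IC50 ± standard error, from purified substances.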

[3] = tested on: Rattus norvegicus; assay: In vivo %control of lactate in normal Sprague-Dawley rats after 2 hr at a dose of 30 umol/Kg; not active; assay type: functional, organism-based
Procedure, shortened: (§2)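 Male Sprague-Dawley rats, about 200 g, randomly assigned to groups (n = 6/group) and fasted 24 h. Single oral dose of compound in 0.5% carboxymethylcellulose/0.2% Tween-80 (1 mL/100 g), or vehicle alone. Blood taken 2 h post-dose into heparin/fluoride tubes; lactate measured on a biochemistry analyzer. Expressed as percent of vehicle control; groups compared by two-tailed unpaired t-test.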

[4] = tested on: Rattus norvegicus; assay: In vivo %control of lactate in normal Sprague-Dawley rats after 2 hr at a dose of 1 umol/Kg; assay type: functional
Procedure, shortened: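 Male Sprague-Dawley rats, about 200 g, randomly assigned to groups (n = 6/group), fasted 24 h, then given compound orally in 0.5% carboxymethylcellulose with 0.2% Tween-80 (1 mL/100 g body weight) or vehicle alone. Blood drawn 2 h post-dose into heparin/fluoride tubes. Lactate measured on a dual-channel biochemistry analyzer and expressed as percent of vehicle control. Unpaired two-tailed t-test.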

[5] = organism: Homo sapiens; assay: Effective concentration required to increase the oxidation of lactate in cellular assay using Human Skin Fibroblasts; assay type: functional; procedure, shortened: as §1
[6] = tested on: Rattus norvegicus; assay: In vivo %control of lactate in normal Sprague-Dawley rats after 2 hr at a dose of 300 umol/Kg; assay type: functional; procedure, shortened: as §2
[7] = tested on: Rattus norvegicus; assay: In vivo %control of lactate in normal Sprague-Dawley rats after 2 hr at a dose of 300 umol/Kg; Not active; assay type: functional, organism-based; procedure, shortened: as §2
[8] = tested on: Rattus norvegicus; assay: In vivo %control of lactate in normal Sprague-Dawley rats after 2 hr at a dose of 100 umol/Kg; Not active; assay type: functional, organism-based; procedure, shortened: as §2
[9] = tested on: Rattus norvegicus; assay: In vivo %control of lactate in normal Sprague-Dawley rats after 2 hr at a dose of 10 umol/Kg; assay type: functional; procedure, shortened: as §2
[10] = tested on: Rattus norvegicus; assay: In vivo %control of lactate in normal Sprague-Dawley rats after 2 hr at a dose of 3 umol/Kg; assay type: functional; procedure, shortened: as §2
[11] = tested on: Rattus norvegicus; assay: In vivo %control of lactate in normal Sprague-Dawley rats after 2 hr at a dose of 30 umol/Kg; Not active; assay type: functional, organism-based; procedure, shortened: as §2
[12] = tested on: Rattus norvegicus; assay: In vivo %control of lactate in normal Sprague-Dawley rats after 2 hr at a dose of 30 umol/Kg; assay type: functional; procedure, shortened: as §2
[13] = tested on: Rattus norvegicus; assay: In vivo %control of lactate in normal Sprague-Dawley rats after 2 hr at a dose of 100 umol/Kg; assay type: functional; procedure, shortened: as §2

Structure (SMILES)	IC50 [2]	pEC50 [5]	also measured
CC(C)(C)C(=O)N1CCC(Cc2ccccc2)CC1	282 µM		IA [1]: inactive
CC(=O)N1CCC(Cc2ccccc2)CC1	74 µM		IA [1]: inactive
O=C([O-])C(Cl)Cl.[Na+] [SODIUM DICHLOROACETATE]	> 1000 µM		Control [4]: 70%
C[C@@](O)(C(=O)N1CCN(c2ccccc2)CC1)C(F)(F)F	4.16 µM	4.60	Control [6]: 68%
C[C@@H]1CN(C(=O)[C@@](C)(O)C(F)(F)F)CCN1S(=O)(=O)c1cccc2ccccc12	0.025 µM		NA [11]: inactive
C[C@@](O)(C(=O)N1CCN(c2ccccn2)CC1)C(F)(F)F	3.37 µM	4.89	Control [6]: 68%
C[C@@H]1CN(C(=O)[C@@](C)(O)C(F)(F)F)CCN1S(=O)(=O)c1ccccc1	0.037 µM		NA [11]: inactive
C[C@@H]1CN(C(=O)[C@@](C)(O)C(F)(F)F)CCN1C(=O)c1ccc(C#N)cc1	0.079 µM	6.60	Control [9]: 90%; Control [13]: 67%; Control [12]: 60%

More lines, main results first:

IC50 [2]	Structure (SMILES)	pEC50 [5]	also measured
0.082 µM	C[C@@H]1CN(C(=O)[C@@](C)(O)C(F)(F)F)[C@@H](C)CN1Cc1ccccc1		NA [3]: inactive
0.179 µM	O=C(C(Cl)Cl)N1CCC(Cc2ccccc2)CC1	5.95	NA [7]: inactive
0.07 µM	C[C@@H]1CN(C(=O)[C@@](C)(O)C(F)(F)F)CCN1C(=O)c1cccc2ccccc12		NA [8]: inactive
0.016 µM	C[C@@H]1CN(C(=O)[C@@](C)(O)C(F)(F)F)[C@@H](C)CN1C(=O)c1ccc(C#N)cc1	7.24	Control [4]: 87%; Control [9]: 74%; Control [10]: 90%
0.04 µM	COc1cc(C(=O)N2CCN(C(=O)[C@@](C)(O)C(F)(F)F)C[C@H]2C)cc(OC)c1OC	6.80	Control [12]: 71%; Control [6]: 60%
22.4 µM	CNC(=O)N1CCC(Cc2ccccc2)CC1		IA [1]: inactive
0.0045 µM	C[C@@H]1CN(C(=O)[C@@](C)(O)C(F)(F)F)[C@@H](C)CN1S(=O)(=O)c1cccc2ccccc12		NA [11]: inactive
0.112 µM	C[C@@H]1CN(C(=O)[C@@](C)(O)C(F)(F)F)CCN1c1cc([N+](=O)[O-])ccn1		NA [11]: inactive
